{
  "source": "paper PMC5963734",
  "about": "(Neuron, 2018)",
  "molecules": {"B1": {"name": "GST-PSD-95 1-64 (N-term): GST fusion protein of the N-terminal 64 residues of PSD-95 (protein)", "chain": "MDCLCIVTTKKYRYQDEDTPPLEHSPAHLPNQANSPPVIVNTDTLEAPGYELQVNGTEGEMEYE", "modifications": "left off: GST, N-terminal, kept"}},
  "system": "PSD-95 - α-actinin interaction",
  "experiment": "Competition of co-IP of α-actinin with PSD-95 from brain lysates",
  "parameters": "species or system rat",
  "conditions": "added to Triton X-100 brain lysate during IP of PSD-95; Figure 3D",
  "outline": "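Adult rat brain (1 g) homogenised on ice in buffer A (150 mM NaCl, 10 mM HEPES, 10 mM EDTA, 10 mM EGTA, pH 7.4) with protease inhibitors and 1% Triton X-100, then cleared at 250,000 × g for 30 min. Competitors added: PSD-95 peptide 1-13, GST-PSD-95 1-64, peptide 15-36, or Ca2+ plus CaM. Per IP, 1 mg protein, 1 μg PSD-95 antibody and protein G-Sepharose, 4 h at 4 °C; three washes.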",
  "data": [
    {"molecule": "B1", "values": [
      {"measurement": "disruption of co-IP of α-actinin with PSD-95", "value": "disrupted"}
    ]}
  ]
}
